Active and inactive are the calls of the source. No cut-off for these calls is given here.

The target in experiment [1] is T1, Uracil nucleotide/cysteinyl leukotriene receptor (Homo sapiens, UniProt Q13304). The experiment in a line: Agonist activity at human GPR17 expressed in human 1321N1 cells assessed as induction of calcium mobilization after 1 hr by Oregon Green BAPTA-1/AM dye-based fluorescence assay. It is filed as functional, cell-based. In outline: (§1)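 Stably transfected 1321N1 astrocytoma cells were trypsin/EDTA-harvested, held 45 min at 37°C, then loaded 1 h at 25°C in KRH buffer pH 7.4 with 3 µM Oregon Green BAPTA-1/AM and 1% Pluronic F127, washed, and plated at ~16,000 cells/well. Fluorescence was read at 520 nm for 30 s after compound injection. Efficacy was expressed relative to the maximum given by 10 µM MDL 29,951. EC50 came from concentration-response curves, run for compounds exceeding 50% stimulation at 10 µM. At least three independent experiments, each in duplicate.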

Experiment [2] concerns the target T1, Uracil nucleotide/cysteinyl leukotriene receptor. The experiment in a line: Agonist activity at human GPR17 expressed in human 1321N1 cells assessed as induction of calcium mobilization after 1 hr by Oregon Green BAPTA-1/AM dye-based fluorescence assay relative to MDL 29,951. Type of experiment: functional, cell-based. In outline:
as §1

Experiment [3] addresses Uracil nucleotide/cysteinyl leukotriene receptor (Rattus norvegicus, UniProt Q09QM4). The experiment in a line: Agonist activity at rat GPR17 expressed in HEK293 cells assessed as induction of intracellular calcium mobilization by calcium 5-dye based assay. Type of experiment: functional, cell-based. In outline:
(§2)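 HEK293 cells expressing rat or mouse GPR17 were seeded at 60,000 cells/well on poly-D-lysine plates and loaded 40 min with Calcium 5 indicator dye. Calcium signals were read on a plate reader. EC50 was obtained by nonlinear regression of concentration-response data. Means ± SEM from 3 independent experiments.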

Experiment [4] has as its target Uracil nucleotide/cysteinyl leukotriene receptor (Mus musculus, UniProt Q6NS65). The experiment in a line: Agonist activity at mouse GPR17 expressed in HEK293 cells assessed as induction of intracellular calcium mobilization by calcium 5-dye based assay. Type of experiment: functional, cell-based. In outline: as §2
For experiment [5], the target named is Uracil nucleotide/cysteinyl leukotriene receptor (Rattus norvegicus) (UniProt Q09QM4). The experiment is described as follows: Agonist activity at rat GPR17 expressed in HEK293 cells assessed as induction of intracellular calcium mobilization at 10 uM by calcium 5-dye based assay relative to MDL 29,951. It is filed as functional, cell-based.
For experiment [6], the target named is Uracil nucleotide/cysteinyl leukotriene receptor (Mus musculus) (UniProt Q6NS65). The experiment in a line: Agonist activity at mouse GPR17 expressed in HEK293 cells assessed as induction of intracellular calcium mobilization at 10 uM by calcium 5-dye based assay relative to MDL 29,951. Type of experiment: functional, cell-based.
The target in experiment [7] is P2Y purinoceptor 1 (Homo sapiens) (UniProt P47900). The experiment in a line: Agonist activity at human P2Y1 receptor transfected in human 1321N1 cells assessed as induction of calcium mobilization after 30 mins in presence of ADP by fluo-4 dye based assay. It is filed as functional, cell-based. In outline: (§3)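 Calcium mobilization was measured in 1321N1 astrocytoma cells stably transfected with human P2Y1, P2Y2, P2Y4 or P2Y6 receptors, read on a Flexstation III microplate reader.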

Experiment [8] deals with P2Y purinoceptor 2 (Homo sapiens, UniProt P41231). The experiment is described as follows: Agonist activity at human P2Y2 receptor transfected in human 1321N1 cells assessed as induction of calcium mobilization after 30 mins in presence of UTP by fluo-4 dye based assay. It is filed as functional, cell-based. The procedure, abridged:
as §3

In experiment [9] the target is P2Y purinoceptor 4 (Homo sapiens) (UniProt P51582). The experiment is described as follows: Agonist activity at human P2Y4 receptor transfected in human 1321N1 cells assessed as induction of calcium mobilization after 30 mins in presence of UTP by fluo-4 dye based assay. It is filed as functional, cell-based. In outline:
as §3

For experiment [10], the target named is P2Y purinoceptor 6 (Homo sapiens) (UniProt Q15077). The experiment in a line: Agonist activity at human P2Y6 receptor transfected in human 1321N1 cells assessed as induction of calcium mobilization after 30 mins in presence of UDP by fluo-4 dye based assay. Type of experiment: functional, cell-based. In outline: as §3
Experiment [11] has as its target P2Y purinoceptor 12 (Homo sapiens) (UniProt Q9H244). The experiment is described as follows: Agonist activity at human P2Y12 receptor transfected in CHO cells assessed as induction of beta-arrestin translocation. It is filed as functional, cell-based. In outline:
(§4)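 β-Arrestin translocation assays were run in CHO cells stably transfected with human P2Y12 or P2Y14 receptors.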

In experiment [12] the target is T2, P2Y purinoceptor 14 (Homo sapiens) (UniProt Q15391).
T2 sequence (whole entry): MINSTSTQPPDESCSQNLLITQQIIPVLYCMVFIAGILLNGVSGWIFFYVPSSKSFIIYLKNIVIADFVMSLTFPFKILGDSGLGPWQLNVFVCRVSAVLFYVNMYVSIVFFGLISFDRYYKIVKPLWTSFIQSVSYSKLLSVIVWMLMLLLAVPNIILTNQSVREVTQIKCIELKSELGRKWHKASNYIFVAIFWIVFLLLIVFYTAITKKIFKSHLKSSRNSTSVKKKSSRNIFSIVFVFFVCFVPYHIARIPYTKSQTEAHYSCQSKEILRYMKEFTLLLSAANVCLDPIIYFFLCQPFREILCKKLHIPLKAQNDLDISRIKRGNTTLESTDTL
The experiment is described as follows: Agonist activity at human P2Y14 receptor transfected in CHO cells assessed as induction of beta-arrestin translocation. Type of experiment: functional, cell-based. The procedure, abridged:
as §4

Experiment [13] can be described thus: Selectivity ratio of EC50 for rat GPR17 expressed in HEK293 cells to EC50 for human GPR17 expressed in human 1321N1 cells. It is filed as cell-based.
Experiment [14] is described as follows: Selectivity ratio of EC50 for mouse GPR17 expressed in HEK293 cells to EC50 for human GPR17 expressed in human 1321N1 cells. Type of experiment: cell-based.
For experiment [15], the target named is T1, Uracil nucleotide/cysteinyl leukotriene receptor. The experiment in a line: Displacement of [3H]PSB-12150 from human GPR17 expressed in CHO cell membranes after 60 mins by liquid scintillation counting. In outline:
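Membranes from CHO cells stably expressing human GPR17 were incubated 60 min at 25°C with 25 nM [3H]PSB-12150 (17 Ci/mmol), 10 mM MgCl2 and increasing test compound concentrations. Bound radioligand was separated by GF/B filtration and counted by liquid scintillation. Nonspecific binding was defined with 100 µM unlabeled PSB-12150. Ki came from the Cheng-Prusoff equation with KD 1190 nM. Three independent experiments in duplicate.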

Experiment [16] shares this target. The experiment in a line: Agonist activity at human GPR17 expressed in human 1321N1 cells assessed as induction of calcium mobilization at >=10 uM after 1 hr by Oregon Green BAPTA-1/AM dye-based fluorescence assay relative to control. Type of experiment: functional, cell-based.
Experiment [17] shares this target. The experiment in a line: Agonist activity at human GPR17 expressed in human 1321N1 cells assessed as induction of calcium mobilization at >10 uM after 1 hr by Oregon Green BAPTA-1/AM dye-based fluorescence assay relative to control. Type of experiment: functional, cell-based.
Experiment [18] is filed under the species Homo sapiens. The experiment in a line: Selectivity ratio of EC50 for human P2Y2 receptor transfected in human 1321N1 cells to EC50 for human GPR17 expressed in human 1321N1 cells. It is filed as cell-based.
The target of experiment [19] is T1, Uracil nucleotide/cysteinyl leukotriene receptor. The experiment in a line: Agonist activity at human GPR17 expressed in human 1321N1 cells assessed as induction of calcium mobilization at 30 uM after 1 hr by Oregon Green BAPTA-1/AM dye-based fluorescence assay relative to control. Type of experiment: functional, cell-based.
For experiment [20] the target is unchanged. The experiment is described as follows: Agonist activity at human GPR17 expressed in human 1321N1 cells assessed as induction of calcium mobilization at >30 uM after 1 hr by Oregon Green BAPTA-1/AM dye-based fluorescence assay relative to control. It is filed as functional, cell-based.
Experiment [21] addresses Glutamate NMDA receptor. The experiment is described as follows: Displacement of [3H]CCP from NMDA receptor glutamate binding site in rat cortical and hippocampal membranes.

Sequence of P2Y purinoceptor 6 (Homo sapiens) (Q15077 whole entry): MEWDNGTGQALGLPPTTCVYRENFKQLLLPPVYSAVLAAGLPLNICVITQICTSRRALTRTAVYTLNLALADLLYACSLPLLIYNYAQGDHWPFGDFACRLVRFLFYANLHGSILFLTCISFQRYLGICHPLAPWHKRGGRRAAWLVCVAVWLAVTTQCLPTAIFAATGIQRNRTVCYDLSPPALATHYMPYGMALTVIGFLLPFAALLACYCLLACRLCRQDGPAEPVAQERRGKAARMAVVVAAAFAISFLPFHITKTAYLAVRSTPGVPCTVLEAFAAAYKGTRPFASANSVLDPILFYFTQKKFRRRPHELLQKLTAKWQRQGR
Sequence of P2Y purinoceptor 2 (P41231 whole entry): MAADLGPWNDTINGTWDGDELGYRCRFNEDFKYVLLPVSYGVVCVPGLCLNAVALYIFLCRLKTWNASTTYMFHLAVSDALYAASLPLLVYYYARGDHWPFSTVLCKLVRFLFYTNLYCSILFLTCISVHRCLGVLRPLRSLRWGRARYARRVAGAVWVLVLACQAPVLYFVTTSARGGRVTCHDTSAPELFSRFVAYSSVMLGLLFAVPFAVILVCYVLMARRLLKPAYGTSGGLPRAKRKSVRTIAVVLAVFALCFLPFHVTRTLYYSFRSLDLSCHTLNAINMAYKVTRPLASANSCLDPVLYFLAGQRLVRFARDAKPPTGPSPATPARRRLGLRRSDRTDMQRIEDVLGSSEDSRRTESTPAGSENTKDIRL
Sequence of Uracil nucleotide/cysteinyl leukotriene receptor (Rattus norvegicus, UniProt Q09QM4) (Q09QM4 whole entry): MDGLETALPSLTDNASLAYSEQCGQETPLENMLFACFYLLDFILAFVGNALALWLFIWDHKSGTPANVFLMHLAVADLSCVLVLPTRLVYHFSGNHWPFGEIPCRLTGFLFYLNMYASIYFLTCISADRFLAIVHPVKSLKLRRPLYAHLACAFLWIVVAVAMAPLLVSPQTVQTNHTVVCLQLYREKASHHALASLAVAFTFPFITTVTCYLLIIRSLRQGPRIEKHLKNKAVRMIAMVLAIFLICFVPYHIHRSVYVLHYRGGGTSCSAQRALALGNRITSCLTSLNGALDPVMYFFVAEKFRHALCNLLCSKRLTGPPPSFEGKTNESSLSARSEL
T1 sequence (Q13304 whole entry): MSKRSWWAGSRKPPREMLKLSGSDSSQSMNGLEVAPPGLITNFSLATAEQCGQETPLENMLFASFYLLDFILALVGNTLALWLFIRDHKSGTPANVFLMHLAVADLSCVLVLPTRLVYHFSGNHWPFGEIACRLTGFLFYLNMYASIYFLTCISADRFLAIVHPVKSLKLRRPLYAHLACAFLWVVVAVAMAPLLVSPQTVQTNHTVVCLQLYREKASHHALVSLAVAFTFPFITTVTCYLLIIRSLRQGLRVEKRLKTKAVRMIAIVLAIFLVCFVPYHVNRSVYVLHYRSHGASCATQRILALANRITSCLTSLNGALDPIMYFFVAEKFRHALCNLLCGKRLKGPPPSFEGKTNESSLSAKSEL
Sequence of Uracil nucleotide/cysteinyl leukotriene receptor (Mus musculus, UniProt Q6NS65) (Q6NS65 whole entry): as the sequence (Q09QM4 whole entry) above, with D2N, T6A, A15S, S270A counted along it
Sequence of P2Y purinoceptor 1 (Homo sapiens) (P47900 whole entry): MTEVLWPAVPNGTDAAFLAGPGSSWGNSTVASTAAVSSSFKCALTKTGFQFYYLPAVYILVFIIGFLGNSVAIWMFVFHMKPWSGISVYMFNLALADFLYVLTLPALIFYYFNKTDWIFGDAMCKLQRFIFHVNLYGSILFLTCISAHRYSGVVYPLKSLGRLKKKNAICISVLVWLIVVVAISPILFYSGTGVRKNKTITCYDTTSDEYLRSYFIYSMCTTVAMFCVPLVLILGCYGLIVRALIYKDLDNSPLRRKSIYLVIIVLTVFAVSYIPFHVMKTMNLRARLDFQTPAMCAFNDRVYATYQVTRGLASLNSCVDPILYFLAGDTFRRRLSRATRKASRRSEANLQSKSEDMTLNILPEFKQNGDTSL
Sequence of P2Y purinoceptor 4 (Homo sapiens) (P51582 whole entry): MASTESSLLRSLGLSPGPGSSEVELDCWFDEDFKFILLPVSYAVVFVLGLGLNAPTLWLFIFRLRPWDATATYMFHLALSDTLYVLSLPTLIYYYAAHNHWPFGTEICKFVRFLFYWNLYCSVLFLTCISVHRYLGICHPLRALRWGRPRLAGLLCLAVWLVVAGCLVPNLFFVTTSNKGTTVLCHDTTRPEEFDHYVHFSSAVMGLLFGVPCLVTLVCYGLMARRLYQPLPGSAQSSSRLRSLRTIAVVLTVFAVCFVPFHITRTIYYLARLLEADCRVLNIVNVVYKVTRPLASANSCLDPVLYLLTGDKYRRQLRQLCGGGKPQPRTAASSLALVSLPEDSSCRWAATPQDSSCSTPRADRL
Sequence of P2Y purinoceptor 12 (Homo sapiens) (Q9H244 whole entry): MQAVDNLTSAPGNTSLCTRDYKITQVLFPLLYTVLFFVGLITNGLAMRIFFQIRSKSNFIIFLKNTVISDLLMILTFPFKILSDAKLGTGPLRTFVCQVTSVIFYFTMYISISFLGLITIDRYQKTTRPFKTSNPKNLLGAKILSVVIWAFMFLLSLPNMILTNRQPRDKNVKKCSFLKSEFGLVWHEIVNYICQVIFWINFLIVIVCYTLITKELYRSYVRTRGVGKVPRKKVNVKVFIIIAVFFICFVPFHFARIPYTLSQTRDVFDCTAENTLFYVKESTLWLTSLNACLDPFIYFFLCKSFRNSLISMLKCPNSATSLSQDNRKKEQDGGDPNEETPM
Sequence of Uracil nucleotide/cysteinyl leukotriene receptor (Rattus norvegicus) (Q09QM4 whole entry): as the sequence (Q09QM4 whole entry) above
Sequence of Uracil nucleotide/cysteinyl leukotriene receptor (Mus musculus) (Q6NS65 whole entry): as the sequence (Q09QM4 whole entry) above, with D2N, T6A, A15S, S270A counted along it

Regarding `CCCCCCOc1ccc2c(CCC(=O)O)c(C(=O)O)[nH]c2c1`, the EC50 in experiment [1] came out at 0.115 µM; in [3] it was 5.31 µM; in experiment [4], 5.51 µM. For the same compound, the Emax in experiment [2] was 62%; in experiment [5], 53%; in experiment [6], 28%. In addition, the result in [7], in experiment [8], in [9], in experiment [10], in [11] and in [12] was inactive. Moreover, the Ratio EC50 in experiment [13] and in experiment [14] was 34 to 48 throughout. In addition, affinity in experiment [15] was put at a Ki of 1.5 µM.

On to `O=C(O)CCc1c(C(=O)O)[nH]c2cccc(F)c12`, for which the EC50 in experiment [1] is at least 10 µM. Further, in [16], the Activity came to 44%.

For the compound `CCCCCCOc1cc(Cl)cc2[nH]c(C(=O)O)c(CCC(=O)O)c12`, in [1], the EC50 was over 10 µM. The Activity in experiment [17] amounted to 40%.

Turning to `CCCCCCOc1cc(Cl)c2c(CCC(=O)O)c(C(=O)O)[nH]c2c1`, the EC50 in experiment [1] was 0.067 µM; in experiment [3], 2.3 µM; in [4], 3.03 µM; in experiment [8], at least 50 µM. The Emax in experiment [2] came to 95%; in experiment [5] it was 77%; in experiment [6], 59%. The outcome in experiment [7], in experiment [9], in experiment [10], in experiment [11] and in experiment [12] was inactive. Moreover, the figures for the Ratio EC50 in experiment [18], in experiment [13] and in experiment [14] were over 700, 34 to 48 and 34 to 48, respectively. Further, in experiment [15], the Ki was 13.1 µM.

Turning to `O=C(O)CCc1c(C(=O)O)[nH]c2cccc(Cl)c12`, the concentration giving a half-maximal response (EC50) in experiment [1] was determined as 30 µM. Moreover, the Activity in [19] was found to be 52%.

For `O=C(O)CCc1c(C(=O)O)[nH]c2c(Cl)cccc12`, the EC50 in experiment [1] was over 30 µM. For the same compound, the Activity in [20] is 5%. The compound further displayed an IC50 in [21] of over 1000 µM.

Turning to `O=C(O)CCc1c(C(=O)O)[nH]c2cc(Cl)cc(Cl)c12`, the figures for the EC50 in experiment [3] and in experiment [4] were 0.705 µM and 1.11 µM, respectively. Also, the outcome in experiment [7], in [8], in experiment [9], in experiment [10], in [11] and in experiment [12] was inactive. Further, the Ratio EC50 in experiment [13] and in experiment [14] was 2 to 6 in each case. In [15], this compound came in with a Ki of 2.45 µM.

For `O=C(O)CCc1c(C(=O)O)[nH]c2ccc(Cl)cc12`, the EC50 in experiment [1] is over 30 µM. Further, the Activity in [20] was found to be 11%. Moreover, the IC50 in experiment [21] was found to be 35 µM.

In the case of `CCCCCCCCOc1cc(Cl)cc2[nH]c(C(=O)O)c(CCC(=O)O)c12`, the EC50 in experiment [1] is over 10 µM. In experiment [17], the Activity came out at 25%.
